In brackets after ≈: the same amount, converted by molar mass. Activity calls are given as the source filed them. The rule behind the calls is not given here.
What was measured:
[1] = target: T1, Serine/threonine-protein kinase mTOR (Homo sapiens, UniProt P42345); assay: Inhibition of human mTOR at 10 uM using 4EBP1 as substrate after 120 mins by [gamma-33P]-ATP assay
In short: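 Single-point kinase screen by HotSpot radioisotope filter binding assay; compound at 10 μM with 10 μM ATP, reported as percent inhibition of PI3Kα and mTOR.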

[2] = Half life in CD1 mouse liver microsomes at 1 uM incubated for 60 mins under shaking condition by LC-MS/MS analysis; type: ADME, Microsome
In short: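 Metabolic stability in mouse liver microsomes with test compound at 1 μM; result expressed as t1/2 (min).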

[3] = Kinetic aqueous solubility of compound in 2% DMSO/Phosphate buffer saline incubated for 90 mins under shaking condition by; type: physicochemical; conditions: 2% DMSO/phosphate buffered saline, read-out: Kinetic_solubility
In short: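 Maximum kinetic aqueous solubility measured in 2% DMSO/phosphate-buffered saline, pH 7.4.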

MDA-MB-468 = assay: Antiproliferative activity against human MDA-MB-468 cells assessed as cell viability at 10 uM after 48 hrs by celltiter-glo 2D luminescent assay relative to control; type: functional; conditions: read-out: Activity
In short: (§1)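 2D CellTiter-Glo luminescent viability screen, single 10 μM compound concentration, in MDA-MB-468, MDA-MB-231 and MCF7 breast cancer cells and in normal human dermal fibroblasts; output reported as percent of viable cells.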

MCF7 [4] = assay: Inhibition of PI3K in human MCF7 cells assessed as reduction in AKT phosphorylation at 473 residue after 4 hrs by Western blot analysis; type: cell-based; conditions: dose nM 62.5-125, time 4.0 hrs
In short: (§2)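 MCF7 cells treated for 4 h at 62.5 and 125 nM; lysates probed by Western blot for phospho-AKT(473), phospho-4EBP and phospho-P70S6.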

[5] = target: T1, Serine/threonine-protein kinase mTOR; assay: Inhibition of mTOR in human MCF7 cells assessed as reduction in phosphorylated P70S6K level after 4 hrs by Western blot analysis; type: cell-based; conditions: dose nM 62.5-125, time 4.0 hrs; in short: as §2
[6] = target: PI3-kinase p110-alpha/p85-alpha (Homo sapiens) (UniProt P27986+P42336); assay: Inhibition of human PI3K p110alpha/p85alpha at 10 uM using PIP2 as substrate incubated for 10 mins followed by ATP addition and measured after 30 mins in presence of 10 uM ATP by HTRF assay; type: protein-complex assay
MDA-MB-231 = assay: Antiproliferative activity against human MDA-MB-231 cells assessed as cell viability at 10 uM after 48 hrs by celltiter-glo 2D luminescent assay relative to control; type: functional; conditions: read-out: Activity; in short: as §1
[7] = target: PI3-kinase p110-alpha/p85-alpha (Homo sapiens, UniProt P42336); assay: Inhibition of human PI3K p110alpha/p85alpha using PIP2 as substrate incubated for 10 mins followed by ATP addition and measured after 30 mins in presence of 10 uM ATP by HTRF assay; type: protein-complex assay
Chain of PI3-kinase p110-alpha/p85-alpha (P27986 whole entry): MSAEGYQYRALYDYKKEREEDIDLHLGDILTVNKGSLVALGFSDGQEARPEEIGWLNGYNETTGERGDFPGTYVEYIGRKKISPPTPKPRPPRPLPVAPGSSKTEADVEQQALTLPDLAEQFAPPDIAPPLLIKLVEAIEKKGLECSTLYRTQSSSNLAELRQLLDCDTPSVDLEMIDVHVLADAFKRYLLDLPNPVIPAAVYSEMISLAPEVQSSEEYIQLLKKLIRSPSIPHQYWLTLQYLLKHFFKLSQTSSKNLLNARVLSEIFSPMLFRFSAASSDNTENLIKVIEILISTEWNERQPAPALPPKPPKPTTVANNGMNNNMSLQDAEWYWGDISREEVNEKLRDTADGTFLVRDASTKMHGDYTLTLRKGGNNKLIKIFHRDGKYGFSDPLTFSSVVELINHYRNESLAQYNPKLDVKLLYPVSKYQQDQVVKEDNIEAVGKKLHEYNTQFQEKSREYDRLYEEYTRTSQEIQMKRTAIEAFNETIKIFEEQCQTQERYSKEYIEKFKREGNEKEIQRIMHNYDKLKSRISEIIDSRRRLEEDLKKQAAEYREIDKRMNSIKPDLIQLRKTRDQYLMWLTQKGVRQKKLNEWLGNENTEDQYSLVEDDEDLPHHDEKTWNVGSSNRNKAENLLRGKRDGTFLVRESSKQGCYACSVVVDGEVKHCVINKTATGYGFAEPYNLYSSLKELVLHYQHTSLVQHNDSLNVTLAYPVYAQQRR
Chain of PI3-kinase p110-alpha/p85-alpha (P42336 whole entry): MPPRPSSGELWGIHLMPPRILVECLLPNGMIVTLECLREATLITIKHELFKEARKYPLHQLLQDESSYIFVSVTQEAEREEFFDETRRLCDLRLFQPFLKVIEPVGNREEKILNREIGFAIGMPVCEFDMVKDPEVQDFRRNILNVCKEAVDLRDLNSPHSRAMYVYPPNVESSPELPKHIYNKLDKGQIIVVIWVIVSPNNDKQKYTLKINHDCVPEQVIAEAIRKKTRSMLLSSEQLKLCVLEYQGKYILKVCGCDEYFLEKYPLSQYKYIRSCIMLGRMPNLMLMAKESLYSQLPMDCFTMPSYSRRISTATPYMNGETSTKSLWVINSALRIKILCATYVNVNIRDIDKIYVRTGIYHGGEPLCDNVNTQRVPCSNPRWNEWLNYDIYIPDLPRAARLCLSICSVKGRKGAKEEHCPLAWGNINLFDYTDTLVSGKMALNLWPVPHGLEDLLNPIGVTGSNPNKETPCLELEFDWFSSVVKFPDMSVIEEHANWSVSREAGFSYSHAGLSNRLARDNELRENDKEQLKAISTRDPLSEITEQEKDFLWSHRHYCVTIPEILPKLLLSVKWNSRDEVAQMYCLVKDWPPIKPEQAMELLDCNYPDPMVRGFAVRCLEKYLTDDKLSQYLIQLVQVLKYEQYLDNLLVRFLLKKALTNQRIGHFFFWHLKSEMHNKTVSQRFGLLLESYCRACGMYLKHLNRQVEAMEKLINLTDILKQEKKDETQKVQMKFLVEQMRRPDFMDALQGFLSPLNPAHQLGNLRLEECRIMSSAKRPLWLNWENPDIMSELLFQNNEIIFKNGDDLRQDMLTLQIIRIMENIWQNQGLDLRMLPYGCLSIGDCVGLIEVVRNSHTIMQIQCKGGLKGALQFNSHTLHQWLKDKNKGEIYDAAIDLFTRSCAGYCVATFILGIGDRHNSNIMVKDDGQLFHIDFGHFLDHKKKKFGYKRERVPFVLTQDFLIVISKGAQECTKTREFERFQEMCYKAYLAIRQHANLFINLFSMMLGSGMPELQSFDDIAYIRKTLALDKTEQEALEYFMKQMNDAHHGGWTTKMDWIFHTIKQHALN

[8] = Cytotoxicity against human primary fibroblasts assessed as cell viability at 10 uM after 48 hrs by celltiter-glo 2D luminescent assay relative to control; type: cell-based, Fibroblast; conditions: read-out: Activity; in short: as §1
MCF7 [9] = assay: Antiproliferative activity against human MCF7 cells assessed as reduction in cell viability after 48 hrs by celltiter-glo 3D luminescent assay; type: functional, cell-based; conditions: MCF7, 48 h
In short: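 MCF7 cells grown in 3D culture, viability read by CellTiter-Glo 3D luminescence; dose–response curves run up to 15 μM to derive IC50.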

MCF7 [10] = assay: Antiproliferative activity against human MCF7 cells assessed as cell viability at 10 uM after 48 hrs by celltiter-glo 2D luminescent assay relative to control; type: functional; conditions: read-out: Activity; in short: as §1
[11] = target: T1, Serine/threonine-protein kinase mTOR; assay: Inhibition of mTOR in human MCF7 cells assessed as reduction in phosphorylated 4EBP level after 4 hrs by Western blot analysis; type: cell-based; conditions: dose nM 62.5-125, time 4.0 hrs; in short: as §2
[12] = target: T1, Serine/threonine-protein kinase mTOR; assay: Inhibition of human mTOR using 4EBP1 as substrate after 120 mins by [gamma-33P]-ATP assay

inhibition [1] | half-life at 1 µM [2] | solubility kinetic at 1.5 h [3] | inhibition [5] | inhibition [6] | IC50 [7] | IC50 (MCF7 [9]) | inhibition [11] | IC50 [12] | SMILES | viability at 10 µM (MDA-MB-468) | inhibition (MCF7 [4]) | viability at 10 µM (MDA-MB-231) | viability at 48 h, 10 µM [8] | viability at 10 µM (MCF7 [10])
Active | > 60 min | < 2 µM | Dose-dependent effect | Active | 0.0007 µM | 0.2 µM | Dose-dependent effect |  | CC(=O)Nc1ccc(NC(=O)Nc2ccc(-c3nc(N4CCOCC4)c4ccccc4n3)cc2)cc1 | 50% | Dose-dependent effect | 69% | 71% | 29%
Active | 52 min | 42.6 µM (≈ 20 µg/mL) |  | Active | 6.9 µM |  |  | 11.4 µM | O=S(=O)(Nc1nccs1)c1ccc(Nc2nc(N3CCOCC3)c3ccccc3n2)cc1 |  |  |  |  | 

Reference: ChEMBL document CHEMBL4725466, “Discovery and SAR of Novel Disubstituted Quinazolines as Dual PI3Kalpha/mTOR Inhibitors Targeting Breast Cancer” (ACS Med Chem Lett, 2020)
